# From ChEMBL document CHEMBL1128448, “Synthesis and antifungal activity of new azole derivatives containing an N-acylmorpholine ring” (1995)
# Key:
# [1] = tested on: Aspergillus fumigatus; assay: In vitro evaluation of minimum inhibitory concentration against Aspergillus fumigatus 33; assay type: functional; conditions: Aspergillus fumigatus; read-out: MIC
# Method in brief: (§1)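 Stocks are 800 μg/mL in 50% ethanol. Each plate gets 10 μL of inoculum at 10^5 cfu/mL. Incubation at 25 °C, 48 h for yeasts and 120 h for dermatophytes and molds. Organisms are ATCC strains or clinical isolates.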
# [2] = tested on: Aspergillus niger; assay: In vitro evaluation of minimum inhibitory concentration against Aspergillus niger 18; assay type: functional; conditions: Aspergillus niger; read-out: MIC; method in brief: as §1
# [3] = tested on: Candida albicans; assay: In vitro evaluation of minimum inhibitory concentration against Candida albicans 76; assay type: functional; method in brief: as §1
# [4] = tested on: Candida albicans; assay: Evaluation of In vitro antifungal activity against Candida albicans 2.01 by broth macro dilution method; assay type: functional
# Method in brief: (§2)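 Yeast MIC and MFC by broth macrodilution per NCCLS M27-P in RPMI-1640 buffered with 0.165 M MOPS. Fluconazole in sterile water, other drugs in DMSO. C. parapsilosis ATCC 22019 is the reference strain in each run. MIC is the lowest concentration with turbidity ≤ the 80% inhibition standard. For MFC, 0.04 mL from clear tubes is plated on Sabouraud agar; MFC is the lowest concentration giving ≤1 colony.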
# [5] = tested on: Candida albicans; assay: Evaluation of In vitro antifungal activity against Candida albicans 31 by broth macro dilution method; assay type: functional; method in brief: as §2
# [6] = tested on: Candida albicans; assay: Evaluation of In vitro antifungal activity against Candida albicans 406 by broth macro dilution method; assay type: functional; method in brief: as §2
# [7] = tested on: Candida albicans; assay: Evaluation of In vitro antifungal activity against Candida albicans 76 by broth macro dilution method; assay type: functional; method in brief: as §2
# [8] = tested on: Candida albicans; assay: Evaluation of In vitro antifungal activity against Candida albicans ATCC 10231 by broth macro dilution method; assay type: functional; method in brief: as §2
# [9] = tested on: Candida albicans; assay: Evaluation of In vitro antifungal activity against Candida albicans C52 by broth macro dilution method; assay type: functional; method in brief: as §2
# [10] = tested on: Candida albicans; assay: Evaluation of […] antifungal activity against Candida albicans 60 by broth macro dilution method; assay type: functional; method in brief: as §2
# [11] = tested on: Meyerozyma guilliermondii; assay: Evaluation of In vitro antifungal activity against Candida guilliermondii 26 by broth macro dilution method; assay type: functional; method in brief: as §2
# [12] = tested on: Meyerozyma guilliermondii; assay: In vitro evaluation of minimum inhibitory concentration against Candida guilliermondii 26; assay type: functional; conditions: Meyerozyma guilliermondii; read-out: MIC; method in brief: as §1
# [13] = tested on: Pichia kudriavzevii; assay: Evaluation of In vitro antifungal activity against Candida krusei 70 by broth macro dilution method; assay type: functional; method in brief: as §2
# [14] = tested on: Pichia kudriavzevii; assay: In vitro evaluation of minimum inhibitory concentration against Candida krusei 70; assay type: functional; conditions: Pichia kudriavzevii; read-out: MIC; method in brief: as §1
# [15] = tested on: Kluyveromyces marxianus; assay: Evaluation of In vitro antifungal activity against Candida pseudotropicalis ATCC 28838 by broth macro dilution method; assay type: functional; method in brief: as §2
# [16] = tested on: Kluyveromyces marxianus; assay: Evaluation of In vitro antifungal activity against yeasts by broth macro dilution method; assay type: functional; method in brief: as §2
# [17] = tested on: Candida parapsilosis; assay: Evaluation of In vitro antifungal activity against Candida parapsilosis ATCC 22019 by broth macro dilution method; assay type: functional; conditions: Lodderomyces parapsilosis; method in brief: as §2
# [18] = tested on: Candida parapsilosis; assay: Evaluation of In vitro antifungal activity against Candida parapsilosis C292 by broth macro dilution method; assay type: functional; conditions: Lodderomyces parapsilosis; method in brief: as §2
# [19] = tested on: Candida parapsilosis; assay: Evaluation of In vitro antifungal activity against Candida parapsilosis C74 by broth macro dilution method; assay type: functional; conditions: Lodderomyces parapsilosis; method in brief: as §2
# [20] = tested on: Candida parapsilosis; assay: In vitro evaluation of minimum inhibitory concentration against Candida parapsilosis 61; assay type: functional; conditions: Lodderomyces parapsilosis; read-out: MIC; method in brief: as §1
# [21] = tested on: Candida tropicalis; assay: Evaluation of In vitro antifungal activity against Candida tropicalis 50 by broth macro dilution method; assay type: functional; method in brief: as §2
# [22] = tested on: Cryptococcus neoformans; assay: Evaluation of In vitro antifungal activity against Cryptococcus neoformans 74 by broth macro dilution method; assay type: functional; method in brief: as §2
# [23] = tested on: Cryptococcus neoformans; assay: Evaluation of In vitro antifungal activity against Cryptococcus neoformans 87 by broth macro dilution method; assay type: functional; method in brief: as §2
# [24] = tested on: Mus sp.; assay: In vivo evaluation of % survival rate after peroral administration on 3rd day at dose 0.5 mg/kg; assay type: functional; conditions: route oral
# [25] = tested on: Mus sp.; assay: In vivo evaluation of % survival rate after peroral administration on 3rd day at dose 1 mg/kg; assay type: functional; conditions: Mus sp., po
# [26] = tested on: Mus sp.; assay: In vivo evaluation of % survival rate after peroral administration on 5th day at dose 0.5 mg/kg; assay type: functional; conditions: route oral
# [27] = tested on: Mus sp.; assay: In vivo evaluation of % survival rate after peroral administration on 5th day at dose 1 mg/kg; assay type: functional; conditions: Mus sp., po
# [28] = tested on: Mus musculus; assay: In vivo evaluation of % survival rate after peroral administration on 7th day at dose 0.5 mg/kg; assay type: functional; conditions: Mus musculus, po
# [29] = tested on: Mus sp.; assay: In vivo evaluation of % survival rate after peroral administration on 7th day at dose 1 mg/kg; assay type: functional
# [30] = tested on: Mus sp.; assay: In vivo evaluation of % survival rate after peroral administration on 9th day at dose 0.5 mg/kg; assay type: functional; conditions: Mus sp., po
# [31] = tested on: Mus sp.; assay: In vivo evaluation of % survival rate after peroral administration on 9th day at dose 1 mg/kg; assay type: functional
# [32] = tested on: Microsporum canis; assay: In vitro evaluation of minimum inhibitory concentration against Microsporum canis 47; assay type: functional; conditions: Microsporum canis; read-out: MIC; method in brief: as §1
# [33] = tested on: Nannizzia gypsea; assay: In vitro evaluation of minimum inhibitory concentration against Microsporum gypseum 22; assay type: functional; conditions: Nannizzia gypsea; read-out: MIC; method in brief: as §1
# [34] = tested on: Trichophyton benhamiae; assay: In vitro evaluation of minimum inhibitory concentration against Trichophyton mentagrophytes 23; assay type: functional, Arthroderma benhamiae; conditions: Trichophyton benhamiae; read-out: MIC; method in brief: as §1
# [35] = tested on: Trichophyton rubrum; assay: In vitro evaluation of minimum inhibitory concentration against Trichophyton rubrum 90; assay type: functional; conditions: Trichophyton rubrum; read-out: MIC; method in brief: as §1
# [36] = tested on: Pichia kudriavzevii; assay: Evaluation of In vitro antifungal activity against Candida krusei C64 by broth macro dilution method; assay type: functional; method in brief: as §2
# [37] = tested on: Candida parapsilosis; assay: Evaluation of In vitro antifungal activity against Candida parapsilosis 2.07 by broth macro dilution method; assay type: functional; conditions: Lodderomyces parapsilosis; method in brief: as §2
# [38] = tested on: Candida parapsilosis; assay: Evaluation of In vitro antifungal activity against Candida parapsilosis ATCC 141095 by broth macro dilution method; assay type: functional; conditions: Lodderomyces parapsilosis; method in brief: as §2
# [39] = tested on: Aspergillus flavus; assay: In vitro evaluation of minimum inhibitory concentration against Aspergillus flavus 19; assay type: functional; conditions: Aspergillus flavus; read-out: MIC; method in brief: as §1
# [40] = tested on: Candida albicans; assay: Evaluation of In vitro antifungal activity against Candida albicans C56 by broth macro dilution method; assay type: functional; method in brief: as §2
# [41] = tested on: Rattus norvegicus; assay: In vivo evaluation of antifungal activity against vaginal candidosis in rat at dose 0.25 mg/kg on 15th day; assay type: functional
# Method in brief: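 Groups of 10 female Wistar rats given estradiol 25 mg/kg sc on day -5, infected intravaginally with C. albicans by sterile swab on day 0; infection confirmed on day 3 by swab culture (TSB, then Sabouraud agar). Oral dosing once daily on days 3, 4, 5; vehicle controls. Vaginal swabs cultured on days 10 and 15; read-out % cured (culture-negative).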
# [42] = tested on: Candida albicans; assay: Evaluation of In vitro antifungal activity against Candida albicans 60 by broth macro dilution method
compound,measurement,setting,value
C[C@H]1N(C(=O)c2ccc(C(F)(F)F)cc2)C[C@H](O)O[C@@]1(Cn1cncn1)c1ccc(F)cc1F (stereo in doubt; (-)-39a),MIC,[1],80 mg/L
same,MIC,[2],> 80 mg/L
same,MIC,[3],10 mg/L
same,MFC,[4],> 64 mg/L
same,MIC,[4],2 mg/L
same,MFC,[5],> 64 mg/L
same,MIC,[5],0.5 mg/L
same,MFC,[6],> 64 mg/L
same,MIC,[6],1 mg/L
same,MFC,[7],> 64 mg/L
same,MIC,[7],1 mg/L
same,MFC,[8],> 64 mg/L
same,MIC,[8],0.5 mg/L
same,MFC,[9],> 64 mg/L
same,MIC,[9],0.5 mg/L
same,MIC,[10],1 mg/L
same,MFC,[11],> 64 mg/L
same,MIC,[11],32 mg/L
same,MIC,[12],80 mg/L
same,MFC,[13],> 64 mg/L
same,MIC,[13],> 64 mg/L
same,MIC,[14],> 80 mg/L
same,MFC,[15],64 mg/L
same,MIC,[16],0.5 mg/L
same,MFC,[17],32 mg/L
same,MIC,[17],16 mg/L
same,MFC,[18],> 64 mg/L
same,MIC,[18],8 mg/L
same,MFC,[19],32 mg/L
same,MIC,[19],2 mg/L
same,MIC,[20],40 mg/L
same,MFC,[21],> 64 mg/L
same,MIC,[21],> 64 mg/L
same,MFC,[22],2 mg/L
same,MIC,[22],0.25 mg/L
same,MFC,[23],> 64 mg/L
same,MIC,[23],4 mg/L
same,survival at 0.5 mg/kg,[24],100%
same,survival at 1 mg/kg,[25],100%
same,survival at 0.5 mg/kg,[26],100%
same,survival at 1 mg/kg,[27],100%
same,survival at 0.5 mg/kg,[28],80%
same,Survival,"[29]; route oral, 1 mg/kg",100%
same,survival at 0.5 mg/kg,[30],40%
same,Survival,"[31]; route oral, 1 mg/kg",100%
same,MIC,[32],40 mg/L
same,MIC,[33],80 mg/L
same,MIC,[34],> 80 mg/L
same,MIC,[35],40 mg/L
same,MFC,[36],> 64 mg/L
same,MIC,[36],> 64 mg/L
same,MFC,[37],> 64 mg/L
same,MIC,[37],4 mg/L
same,MFC,[38],> 64 mg/L
same,MIC,[38],> 64 mg/L
same,MIC,[39],> 80 mg/L
same,MFC,[40],> 64 mg/L
same,MIC,[40],1 mg/L
same,Cure rate,[41],100%
same,MFC,[42],> 64 mg/L
OC(Cn1cncn1)(Cn1cncn1)c1ccc(F)cc1F [FLUCONAZOLE],MIC,[1],> 80 mg/L
same,MIC,[2],> 80 mg/L
same,MIC,"[3]; Candida albicans, read-out: MIC",40 mg/L
same,MFC,[4],> 64 mg/L
same,MIC,[4],1 mg/L
same,MFC,[5],> 64 mg/L
same,MIC,[5],0.25 mg/L
same,MFC,[6],> 64 mg/L
same,MIC,[6],0.25 mg/L
same,MFC,[7],> 64 mg/L
same,MIC,[7],0.25 mg/L
same,MFC,[8],> 64 mg/L
same,MIC,[8],2 mg/L
same,MFC,[9],> 64 mg/L
same,MIC,[9],0.25 mg/L
same,MIC,[10],0.5 mg/L
same,MIC,[11],8 mg/L
same,MIC,[12],10 mg/L
same,MFC,[13],> 64 mg/L
same,MIC,[13],32 mg/L
same,MIC,[14],> 80 mg/L
same,MFC,[15],32 mg/L
same,MIC,[16],0.5 mg/L
same,MFC,[17],> 64 mg/L
same,MIC,[17],4 mg/L
same,MFC,[18],> 64 mg/L
same,MIC,[18],1 mg/L
same,MFC,[19],2 mg/L
same,MIC,[19],0.25 mg/L
same,MIC,[20],20 mg/L
same,MFC,[21],> 64 mg/L
same,MIC,[21],8 mg/L
same,MFC,[22],1 mg/L
same,MIC,[22],0.5 mg/L
same,MFC,[23],> 64 mg/L
same,MIC,[23],8 mg/L
same,survival at 0.5 mg/kg,[24],100%
same,survival at 1 mg/kg,[25],100%
same,survival at 0.5 mg/kg,[26],90%
same,survival at 1 mg/kg,[27],96%
same,survival at 0.5 mg/kg,[28],20%
same,survival at 1 mg/kg,"[29]; Mus sp., po",52%
same,survival at 0.5 mg/kg,[30],10%
same,survival at 1 mg/kg,"[31]; Mus sp., po",6%
same,MIC,[32],> 80 mg/L
same,MIC,[33],> 80 mg/L
same,MIC,[34],> 80 mg/L
same,MIC,[35],> 80 mg/L
same,MFC,[36],> 64 mg/L
same,MIC,[36],64 mg/L
same,MFC,[37],> 64 mg/L
same,MIC,[37],1 mg/L
same,MFC,[38],> 64 mg/L
same,MIC,[38],2 mg/L
same,MIC,[39],> 80 mg/L
same,MFC,[40],> 64 mg/L
same,MIC,[40],0.5 mg/L
same,Cure rate,[41],25%
same,MFC,[42],> 64 mg/L
